Most compounds without a hit are left out; they make up all but 1.8% or so of the library.
MBD2 DNA inh: inhibitors of MBD2 binding to methylated DNA, primary screen, biochemical, TR-FRET, DNA-binding domain, human. Methyl-CpG-binding domain protein 2 (Homo sapiens), Q9UBB5. MBD2 binding to methylated oligonucleotide. inhibition, % at 4.4 µM. 370,000 compounds, 0.31% hits. AID 686964, 2013; in the data active = inhibition above about 13%
core dimer inh: inhibitors of HCV core protein dimerization, primary screen, biochemical, TR-FRET, high-throughput. TR-FRET GST/Flag-core106 dimerization, 1536-well. inhibition, % at 5 µM. 300,000 compounds, 0.33% hits. AID 1899, 2009;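 active = inhibition above the mean of all tested compounds plus 3 SD, set per screening campaign, cut at about 45% in these data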
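System: GST/Flag-tagged HCV core106 proteins. Incubation: compound-protein-antibody incubation 4 h at 22.5 °C. Technique: HTRF with 340 nm excitation, 617/671 nm emission. Medium: KF-containing HEPES buffer, pH 7.45, DTT, CHAPS, BSA. Read-out: inhibition (%) from 671 over 617 nm ratio. Also added: Eu(K)-anti-GST 90 ng/mL plus XL665-anti-Flag 1 µg/mL.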
LEDGF integ inh: blockers of LEDGF/p75-dependent integrase strand transfer – biochemical, TR-FRET, high throughput, primary screen | HIV-1 integrase (with human LEDGF/p75) | TR-FRET IN-LEDGF/p75 DNA integration, Eu/Cy5 | inhibition, % at 3.7 µM | 370,000 compounds, 0.64% hits;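 active = inhibition above the screen-wide mean plus 3 SD, cut at about 13% in these data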;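 also: signal is the Cy5 over europium emission ratio at 671 and 618 nm; 0% = plate median of compound wells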
UHRF1 binding: UHRF1 methylated DNA binding inhibitors, primary screen, counter-screen for MBD2 inhibitor project, biochemical, TR-FRET, human UHRF1, single concentration. UHRF1 binding to methylated oligo. inhibition, % at 4.4 µM. 370,000 compounds, 0.75% hits; in the data active = inhibition above about 21%;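 also: UHRF1 SRA domain binding a hemimethylated CpG hairpin DNA probe; 0% = median of test compound wells and 100% = reference inhibitor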
Target sequence (Q96T88 whole entry, looked up, the tested form may be a part): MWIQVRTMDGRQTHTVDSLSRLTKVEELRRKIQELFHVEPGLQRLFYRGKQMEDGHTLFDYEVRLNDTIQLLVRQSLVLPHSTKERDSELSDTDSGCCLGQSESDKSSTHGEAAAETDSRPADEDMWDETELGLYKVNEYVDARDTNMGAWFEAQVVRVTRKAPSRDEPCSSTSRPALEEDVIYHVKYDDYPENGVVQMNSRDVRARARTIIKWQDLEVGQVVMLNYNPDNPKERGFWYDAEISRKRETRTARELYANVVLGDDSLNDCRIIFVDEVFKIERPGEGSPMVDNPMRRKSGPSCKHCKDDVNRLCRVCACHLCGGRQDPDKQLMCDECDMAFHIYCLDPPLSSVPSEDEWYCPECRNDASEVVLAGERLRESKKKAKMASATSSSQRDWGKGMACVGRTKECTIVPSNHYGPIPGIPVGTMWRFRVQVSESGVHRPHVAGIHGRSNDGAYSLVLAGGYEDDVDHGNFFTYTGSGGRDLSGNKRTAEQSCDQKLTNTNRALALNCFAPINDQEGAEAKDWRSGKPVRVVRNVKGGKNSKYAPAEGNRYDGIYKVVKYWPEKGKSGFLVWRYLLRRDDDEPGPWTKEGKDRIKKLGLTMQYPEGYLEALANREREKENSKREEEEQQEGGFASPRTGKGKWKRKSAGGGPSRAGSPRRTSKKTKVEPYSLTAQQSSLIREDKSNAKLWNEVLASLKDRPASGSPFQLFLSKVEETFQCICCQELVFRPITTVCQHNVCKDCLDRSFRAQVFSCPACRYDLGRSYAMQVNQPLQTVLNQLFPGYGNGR
TDP2 absorb: human TDP2 enzyme inhibitors, primary screen, biochemical, epi absorbance, recombinant enzyme; AID 720702, 2013; inhibition, % at 12.8 µM; Tyrosyl-DNA phosphodiesterase 2 (Homo sapiens), O95551; 370,000 compounds, 0.34% hits; T5PNP hydrolysis, p-nitrophenol absorbance 415 nm;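 active = inhibition above the mean of all tested compounds plus 3 SD, set per campaign, cut at about 25% in these data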;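 also: 0% = DMSO with enzyme and 100% = buffer with substrate but no TDP2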
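Evaluation: % inhibition relative to enzyme-containing and enzyme-free wells. Material: recombinant human TDP2. Benchmarks: enzyme-free and DMSO wells. Timing: enzyme reaction with compound for 2 h at 37 °C. Compound dosing: 12.8 µM only. Measured by: p-Nitrophenol epi absorbance. Reagent: T5PNP substrate at 5 mM, a TopII-DNA adduct mimic. Replication: single well per compound.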
* = called active by the depositor; · = no result shown.

SMILES	MBD2 DNA inh	core dimer inh	LEDGF integ inh	UHRF1 binding	TDP2 absorb
Nc1ncnc2c1ncn2[C@@H]1O[C@H](C(=O)N[C@@H](CCc2ccccc2)C(=O)N2CCN(CC(=O)N3CCCC3)CC2)[C@@H](O)[C@H]1O	3.4	·	-1.1	-0.2	-4.3
CCOC(=O)C1(CCOC)CCN(Cc2cnc(-c3cccc(C)c3)nc2)CC1	4.6	-5.8	5.0	0.3	-2.2
C[C@@H]1CN([C@H](C)CO)C(=O)c2cc(C#CC3CCCCC3)cnc2O[C@H]1CN(C)Cc1cccnc1	9.4	·	2.8	23.3*	0.8
COC(=O)[C@]12C[C@H](CC(=O)NCc3cccc4ccccc34)C(=O)N(Cc3ccco3)C1=C[C@H](C(C)(C)C)O[C@@H]2C	0.7	·	-0.9	-1.9	-3.5
COc1ccc(NC(=S)NC2CCN(Cc3ccccc3)CC2)cc1OC	3.6	-1.0	-2.4	3.1	-3.6
COc1ccc(NCC(=O)N2CCCC2)cc1Cl	-3.0	-1.7	53.4*	-1.1	-7.0
CCCCCCCCNC(=O)C1CSCCS(=O)(=O)N1Cc1ccc(OC)cc1 (configuration not stated)	-10.0	·	-0.1	-1.2	2.0
CC(C)Cn1c(N)c(C(=O)CSc2nnc(-c3ccco3)n2C)c(=O)n(C)c1=O	-1.5	·	0.2	32.6*	-0.2
Cc1ccc(S(=O)(=O)N2[C@H](CC(=O)c3cccc4ccccc34)OC[C@@H]2C(C)C)cc1	5.9	·	3.5	1.8	-1.5
COc1ccccc1Nc1ncc(-c2cccs2)s1	-1.3	49.8*	1.2	-8.8	-3.8
C[C@@H]1CN([C@@H](C)CO)C(=O)c2cc(C#CC3CCCCC3)cnc2O[C@@H]1CN(C)S(=O)(=O)c1ccc(F)cc1	11.3	·	3.0	21.5*	-8.0
CCc1noc(C)c1C(=O)N1CCN(CC(=O)OC)CC1	-0.3	·	2.4	0.2	0.6
CC(=O)c1cc(-c2ccccc2)c(=O)n2c1CCC2	-3.8	·	-1.2	-2.0	-1.6
COc1c(C(C)(C)C)cc(S(=O)(=O)N2c3ccccc3C[C@H]2C)cc1C(C)(C)C	-6.7	·	4.2	-0.9	-6.5
Cc1ccc(N=Cc2ccc(O)cc2O)cc1F	-8.8	1.4	37.3*	-2.1	-19.5
O=C(NC1CCN(Cc2ccccc2)CC1)c1cncc(Br)c1	9.0	3.1	-4.6	21.0*	-6.9
NC(=O)N[C@@H](Cc1c[nH]c2ccccc12)C(=O)OCC(=O)N1CCCCC1	2.4	2.1	-4.8	24.1*	1.7
C=C1CCC[C@]2(C)C[C@H]3OC(=O)C(CNCCN(C)C)[C@H]3CC12 (some centres not stated)	-2.7	4.7	1.8	-0.5	-9.8
CCOC(=O)CC[C@@H]1CC[C@]2(CCCN(Cc3ccc(Cl)cc3)C2)O1	-1.4	·	-1.4	0.9	10.4
COc1ccc(S(=O)(=O)Nc2ccc3c(c2)C(=O)N([C@@H](C)CO)C[C@@H](C)[C@H](CN(C)C(=O)CCCN(C)C)OCCCC[C@H](C)O3)cc1	-4.5	·	-1.9	29.0*	-1.3
CCC(CO)Oc1cc(NC(=O)c2ccc(OC)cc2)c2ncn(C(C)C)c2c1 (configuration not stated)	6.0	·	3.8	2.5	19.6
Nc1cc(=O)[nH]c(SCC(=O)N2N=C(c3ccc(Cl)cc3)CC2c2ccco2)n1 (configuration not stated)	-1.3	48.6*	2.2	-4.5	14.7
COC(=O)[C@]12C[C@H](CC(=O)N3CCOCC3)C(=O)N(Cc3ccco3)C1=C[C@H](C(C)(C)C)O[C@@H]2C	1.4	·	2.0	5.1	4.4
CCC[C@H]1[C@@H](NCc2cccs2)CC[C@@]23CCCN2C(=O)CCC[C@@H]13	-4.6	·	4.1	-0.5	-12.8
Cc1ccccc1CNC1CCC12CCC(c1ccccc1)CC2 (configuration not stated)	0.4	·	2.5	0.3	-7.7
SMILES	MBD2 DNA inh	core dimer inh	LEDGF integ inh	UHRF1 binding	TDP2 absorb
CC1CCCN(Cc2c(O)ccc3c2O/C(=C\c2ccco2)C3=O)C1 (configuration not stated)	5.8	-8.3	29.0*	14.4	13.1
O=C(CN1C(=O)C2CCCCN2C(=O)c2ccccc21)N1CCCC1 (configuration not stated)	-1.0	·	-2.5	0.2	4.2
Cc1ccc(NC(=S)NNC(=O)CSc2nnc(SCc3cccc4ccccc34)s2)cc1	1.1	·	6.7	-8.2	-6.2
COC(=O)c1n[nH]nc1-c1ccccc1	2.5	-11.0	-0.4	21.9*	4.4
O=C(O)C1=C(C(=O)O)C2C=CC1C2	12.0	·	4.8	33.0*	-13.1
N#Cc1c(-c2ccco2)cc(-c2ccccn2)nc1N	-7.9	73.2*	4.0	-7.1	-11.9
O=C(Nc1ccccc1Cl)OC1CC2CC1[C@H]1CCCCN1[C@H]2Cc1ccccc1 (some centres not stated)	-2.4	·	-2.4	-1.4	-0.5
COc1ccc(/C=C/C(=O)Nc2ccc(NC(C)=O)cc2)cc1S(=O)(=O)N1CCOCC1	-0.3	0.1	-3.2	32.2*	-4.2
FC(F)(F)c1ccccc1C(C#Cc1ccccc1)NCc1ccc2c(c1)OCO2 (configuration not stated)	4.1	·	-2.8	-3.1	-3.9
O=C(O)CCc1ccc(-c2ccccc2)n1Cc1ccco1	6.5	13.7	18.3*	15.0	4.4
Cc1ccccc1CN1[C@@H](C)[C@H](c2ccccc2)Oc2cccc(NCCc3ccccc3)c2S1(=O)=O	2.4	·	2.8	20.7*	5.2
Cc1ccc(Cc2c(-c3ccccc3)nc3ccc(Br)cn23)cc1	6.8	·	0.6	21.6*	-0.9
CC(C)(C)c1cc(C(=O)N/N=C/c2ccc(-c3ccccc3[N+](=O)[O-])o2)n[nH]1	-2.4	7.4	-1.4	-10.4	14.3
CC(C)C[C@@H](CNCC(=O)[C@H](CC(C)C)NC(=O)c1[nH]cnc1C(=O)N[C@@H](C)CN)NC(=O)c1nc[nH]c1C(=O)N[C@@H](C)C(=O)O	3.0	·	0.7	23.3*	11.9
CCN=C1NN=C(c2cc(C)n(Cc3ccco3)c2C)CS1	-1.3	48.3*	2.7	-5.4	4.0
CCCCCC[C@H](CC)CN(C(=O)Oc1ccccc1)c1ccccc1	2.2	·	1.2	2.0	8.2

Screens (PubChem BioAssay)
